Reference: ChEMBL document CHEMBL1926615, “1,2,3-Triazole tethered β-lactam-chalcone bifunctional hybrids: synthesis and anticancer evaluation” (Eur J Med Chem, 2012)

Experiments:
Format in all cases: functional
[1] = system: Caco-2; assay: Growth inhibition of human Caco2 cells at 20 uM after 48 hrs by SRB assay; settings: Caco-2, 48 h, read-out: GI
Outline: (§1)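 Cells grown in RPMI-1640 (2 mM glutamine, pH 7.4, 10% fetal calf serum, penicillin/streptomycin) at 37 °C, 5% CO2, 90% RH. Seeded as suspension of 1 x 10^5 cells/ml, grown 24 h, then test solutions (from DMSO stocks diluted in medium with gentamycin) added for 48 h. Fixed with TCA at 4 °C 1 h, SRB stained, dye dissolved in Tris-HCl pH 10.4, OD 540 nm. Percent growth inhibition computed versus untreated growth after blank subtraction.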

[2] = system: THP-1; assay: Growth inhibition of human THP1 cells at 20 uM after 48 hrs by SRB assay; settings: THP-1, 48 h, read-out: GI; outline: as §1
[3] = system: PC-3; assay: Growth inhibition of human PC3 cells at 1 uM after 48 hrs by SRB assay; settings: PC-3, 48 h, read-out: GI
Outline: (§2)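 Sulforhodamine B readout at 540 nm after 48 h exposure of cells seeded at 1×10⁵ cells/ml and pre-grown 24 h in RPMI-1640 with 10% fetal calf serum (37 °C, 5% CO2). Compounds diluted in medium from DMSO stocks.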

[4] = system: A549; assay: Growth inhibition of human A549 cells at 1 uM after 48 hrs by SRB assay; settings: A549, 48 h, read-out: GI; outline: as §2

Structure (SMILES): O=c1[nH]cc(F)c(=O)[nH]1 [FLUOROURACIL]
- inhibition of growth at 20 µM [1]: 68%
- inhibition of growth at 20 µM [2]: 70%

Structure (SMILES): CO[C@@]12[C@H](COC(N)=O)C3=C(C(=O)C(C)=C(N)C3=O)N1C[C@@H]1N[C@@H]12 [MITOMYCIN]
- inhibition of growth at 1 µM [3]: 60%

Structure (SMILES): CC(=O)O[C@H]1C(=O)[C@@]2(C)[C@H]([C@H](OC(=O)c3ccccc3)[C@]3(O)C[C@H](OC(=O)[C@H](O)[C@@H](NC(=O)c4ccccc4)c4ccccc4)C(C)=C1C3(C)C)[C@]1(OC(C)=O)CO[C@@H]1C[C@@H]2O [PACLITAXEL]
- inhibition of growth at 1 µM [4]: 69%
